697 NFkB inh – inhibitors of the PMA/ionomycin-induced NF-kB reporter in 697 B cells; 697 B-cell NF-kB luciferase reporter, 16 h; inhibition, % at 4 µM; hit rate 0.33% among 330,000; AID 435022; in the data active means inhibition above about 35%
CHOP UPR activ – apoptotic UPR (CHOP) activation; AID 449763; hit rate 0.34% among 330,000; CHO-CHOP luciferase reporter, luminescence; percent of tunicamycin response over DMSO baseline; activation, % at 10 µM;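 active means at 10 µM dose, activation of 40% or more, normalized to positive control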
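Assay system: CHO cells with stable CHOP pathway luciferase reporter; Buffer or medium: F12 plus 10% serum; Times: 16-18 h cell attachment, then 6 h compound exposure, 37 °C; Signal: luciferase luminescence; Read-out basis: percent activation relative to tunicamycin control; Control set: tunicamycin high control, DMSO low control.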
CHOP inh – CHOP inhibition in unfolded protein response. AID 2732. hit rate 3.8% among 220,000. CHO-K1 CHOP-promoter luciferase, tunicamycin-induced, 15-18 h. inhibition, % at 10 µM;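 active means compounds that reduced the stress-induced luciferase reporter signal by more than about 70% of percent inhibition, limit read from the data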
Jurkat NFkB inh – lowers PMA/ionomycin-induced NF-kB signal in Jurkat cells; PMA/ionomycin-induced NF-kB luciferase reporter, luminescence; inhibition, % at 4 µM; hit rate 0.53% among 330,000; AID 435003; in the data active means inhibition above about 50%
XBP1 UPR activ – adaptive UPR (XBP1) activation. hit rate 0.33% among 330,000. CHO-XBP1 luciferase reporter, IRE1-XBP1 UPR activation, luminescence; percent of tunicamycin response, DMSO as zero. activation, % at 20 µM;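 active means versus positive control, 20 µM dose yields 30% or more activation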
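Material: CHO cell line with stable XBP1 luciferase reporter; buffer or medium: F12 medium containing 10% fetal bovine serum; compound: single point, 20 µM final compound, 1% DMSO; incubation: 6 h treatment, 37 °C; measured by: glow luminescence from Steady-Glo reagent; evaluation: activation, % of tunicamycin; control set: tunicamycin high, DMSO low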
Numbers stand for hits; . = inactive; / = not tested or not shown. This is one part of a sample in which hits are shown more often than they occur.

SMILES	697 NFkB inh	CHOP UPR activ	CHOP inh	Jurkat NFkB inh	XBP1 UPR activ
COc1ccccc1N1CCN(Cc2cccc(OC)c2OC)CC1	.	.	.	.	.
O=c1c2ccccc2nc(COc2ccccc2)n1/N=C/c1cn[nH]c1-c1ccccc1	.	.	85	.	.
CCN(CC)c1ccc(NC(=O)Cn2cc3c(n2)CCC(C)C3)c(C)c1 (centres undefined)	.	.	78.9	.	.
Cn1nc(-c2ccc(N3CCCCC3)c(NC(=O)c3ccco3)c2)c2ccccc2c1=O	.	.	88.5	.	.
COc1ccc(/C=C/C(=O)Nc2cc(C(F)(F)F)ccc2Cl)cc1	.	.	74	.	.
COC(=O)c1c(-c2ccc(C)cc2)csc1NC(=O)c1c(-c2ccccc2)noc1C	.	.	.	.	.
Cc1ccc(-c2c(C)sc3ncn(CC(=O)N4CCOCC4)c(=O)c23)cc1C	.	.	.	.	.
COc1ccc(C)cc1N=Nc1ccc(O)c2ncccc12	/	/	104	/	/
CCN(CC)S(=O)(=O)c1ccc(Cl)c(NC(=O)c2cc(Cl)cc(Cl)c2)c1	.	.	89.4	.	.
COc1cc2ccccc2cc1-c1nnc(COc2ccccc2)o1	.	.	82.0	.	.
Cc1ccccc1C(=O)Nc1sc2c(c1C(=O)O)CCC2	.	.	85	.	.
O=C(CN1C(=O)/C(=C\c2ccc(F)cc2)Oc2ccccc21)N1CCN(c2ccccn2)CC1	.	.	89.5	.	.
c1ccc(OCCCc2nc(-c3ccncc3)no2)cc1	.	.	90	.	.
C(=N\Nc1ncnc2sc3c(c12)CCC3)/c1ccncc1	.	.	.	.	.
CCCOc1ccc(/C=C/C(=O)Nc2ccc([N+](=O)[O-])cc2)cc1	.	.	95.4	.	.
CC1=C(O)C(=O)OC1c1c(Cl)cccc1Cl (centres undefined)	.	.	.	.	.
O=C(N/N=C/c1cc(Cl)ccc1O)c1ccc(Br)cc1	/	/	80	/	/
O=C(Nc1ccccc1N1CCOCC1)c1cccc(Oc2ccccc2)c1	.	.	/	.	.
CCOc1ccc(C(=O)NC(=S)NC2CCCC2)cc1[N+](=O)[O-]	.	.	71	.	.
CCOCCc1nnc(NC(=O)CS(=O)(=O)Cc2ccccc2)s1	.	.	/	.	.
Cc1nn(-c2nc3ccccc3s2)c(N)c1-c1ccc(Cl)cc1	.	.	.	.	.
CC(C)C(=O)N1CCN(c2ccccc2NC(=O)c2cccc3ccccc23)CC1	.	.	/	.	.
COc1ccc(NC(=O)CNc2ccccc2N2CCCC2=O)cc1S(=O)(=O)N1CCOCC1	.	.	/	.	.
COC(C[C@@H]1O[C@H]1C(=O)COCc1ccccc1)OC	.	.	/	.	.
CCCCOC(=O)c1ccc(NC(=O)/C=C/c2cccs2)cc1	.	.	75	.	.
SMILES	697 NFkB inh	CHOP UPR activ	CHOP inh	Jurkat NFkB inh	XBP1 UPR activ
COc1ccc(CC(=O)N(CCC2=CCCCC2)c2c(N)n(Cc3ccccc3)c(=O)[nH]c2=O)cc1OC	.	.	/	.	.
CC(C)c1ccccc1OCCCCCN1CCOCC1	.	.	/	.	.
CC(C)(C)Nc1nc(N2CCCC2)nc(N2CCCC2)n1	.	.	77	.	.
O=C(c1ccc(Cl)cc1)N1CCC(C(=O)N2CCN(c3ncccn3)CC2)CC1	.	.	/	.	.
Cc1sc2nc(CSc3nc4ccccc4s3)[nH]c(=O)c2c1C	.	.	77	.	.
CCC1CCCCN1c1nc2c(C=O)c(C)nn2c2ccccc12 (centres undefined)	.	.	89	.	.
COc1ccc(C2=NOC(Cn3nc(C(=O)NCC4CC4)cc3-c3ccccc3)C2)cc1 (centres undefined)	.	.	/	.	.
Cc1cc(C(=O)CSc2nc3ccccc3[nH]2)c(C)n1CC1CCCO1 (centres undefined)	.	.	73.8	.	.
CCOC(=O)C1CCCN(CC(=O)Nc2c(C(=O)OC)[nH]c3ccc(Br)cc23)C1 (centres undefined)	.	.	76.7	.	.
Cc1cc2c(cc1C)CSC(c1ccccc1OC(=O)C(C)C)SC2	.	.	72	.	.
C=CCSc1nnc(-c2sc(-c3ccccc3)nc2C)n1C	.	.	.	.	.
O=[N+]([O-])c1ccc(CSc2ncnc3c2ncn3[C@@H]2O[C@H](CO)[C@H](O)C2O)cc1 (some centres undefined)	/	/	.	/	/
Cn1cccc1/C=N/N1CCN(Cc2cccc3ccccc23)CC1	.	.	.	.	.
Cc1nn(-c2nc(-c3ccco3)cc(C(F)(F)F)n2)c(C)c1Cl	.	.	88	.	.
CCOc1ccccc1Nc1nc(-c2sc(NC(=O)c3ccc([N+](=O)[O-])cc3)nc2C)cs1	.	.	82	.	.
CN1CCc2c(C#N)c(N3CCCCC3)nc(NCc3ccccc3)c2C1	.	.	84	.	.
CCOc1ccc2oc(C(=O)OCC(=O)N3CC(C)OC(C)C3)c(C)c2c1 (centres undefined)	.	.	/	.	.
CS(=O)(=O)N(CC(=O)N1CCc2ccccc2C1)c1ccccc1Br	.	.	/	.	.
CCOC(=O)c1sc(NC(=O)CCCCCN2C(=O)c3cccc4cccc(c34)C2=O)nc1C	/	/	72	/	/
Cc1sc2ncn(/N=C/c3ccco3)c(=O)c2c1C	.	.	.	.	.
COc1ccc(C2=NN3C(C2)c2ccccc2OC3c2cccs2)cc1 (centres undefined)	.	.	.	.	.
CN(C(=O)c1cc2nc(-c3ccco3)cc(C(F)(F)F)n2n1)C1CCCCC1	.	.	93	.	.
O=C(/C=C/c1c[nH]c2ccccc12)c1ccccc1	.	.	.	.	.
CCc1nc2c(c(=O)c3ccccc3n2C)c(=O)n1C1CCCCCC1	.	.	.	.	.
Nc1nc(Br)c2c(F)cccc2c1-c1ccc(F)cc1	.	.	74	.	.
SMILES	697 NFkB inh	CHOP UPR activ	CHOP inh	Jurkat NFkB inh	XBP1 UPR activ
O=C1CC(Sc2nnc(-c3ccccc3)o2)C(=O)N1c1ccccc1 (centres undefined)	.	.	.	.	.
Cc1ccc(C(=O)NNC(=O)c2csc(N3CCOCC3)n2)s1	.	.	/	.	.
CCOc1ccc(S(=O)(=O)N(CC(=O)Nc2cc(C)on2)Cc2ccccc2Cl)cc1	.	.	73.3	.	.
COc1ccccc1C(=O)Oc1cc(N)n(S(=O)(=O)c2ccc(C)cc2)n1	.	.	78.5	.	.
O=C(CC1CCCCC1)N1CCC(c2nc(-c3ccc(S(=O)(=O)N4CCCC4)cc3)no2)CC1	.	.	95	.	.
O=C(N/N=C/c1cccnc1)c1cc2ccccc2o1	.	.	.	.	.
